Entries after “also recorded” stand apart in the source; their conditions may differ. Structures can show the parent of a compound that is named as a salt. One block for each molecule: values may come before it. Bridge positions count the residues as written; N and C are the ends. Ends that are not written are not given here.
Columns and labels:
[1] = system: HEK-PR1 cells; assay: Potentiation of CCh-evoked Ca^2+ signals in cell populations; assay type: cell-based, human; details: for effect of stimulus alone on [Ca^2+]i / Ca^2+ release (absence of CCh): somatostatin 1 μM; for effect on CCh-evoked Ca^2+ signals: 30 mM; for increase in the sensitivity to CCh: PTH 100 nM 1 min, 8-Br-cAMP 10 mM 20 min; for Δ [Ca^2+]i Maximal increase: potentiation of CCh-evoked Ca^2+ signal, 30-s stimulation; for potentiation of CCh-evoked Ca^2+ signals: qualitative
[2] = system: HEK-PR1 cells; assay: Protein phosphorylation by Western blot with AbP; assay type: cell-based, human; details: H89 10 μM for 20 min
In short: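 Cells treated with 8-Br-cAMP (10 mM, 20 min), FK (100 μM, 30 s) or PTH (100 nM, 30 s), alone or after H89 (10 μM, 20 min) or st-ht31 (100 μM, 30 min). Lysed at 4°C in Triton X-100 buffer, pH 7.4, with NaF, pyrophosphate and vanadate. Blots probed with anti-phospho Ser/Thr antibody. For IP3R, the immunoprecipitated receptor signal was normalised to IP3R3 and expressed relative to unstimulated cells (n = 3–4).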

[3] = system: HEK-PR1 cells; details: <100 μM; ref Short and Taylor, 2000; Tovey et al., 2003; cited from earlier work
[4] = system: PKA; details: ref He et al., 2003; cited from earlier work
[5] = system: IP3R; assay: IP3-evoked Ca^2+ release from permeabilized cells
[6] = system: HEK-PR1 cells; assay: cAMP production measured by RIA; assay type: cell-based, human; details: for Δ cAMP Maximal response: identical conditions to Ca^2+ assay (with CCh); for EC50: read-out: Δ cAMP EC50
[7] = system: HEK-PR1 cells; assay: Single cell imaging of [Ca^2+]i; assay type: cell-based, human; details: single cell analyses
[8] = Homo sapiens, read-out: Δ [Ca^2+]i EC50

Molecule: somatostatin (AGCKNFFWKTFTSC; disulfide 3-14 (inferred); ends not checked; UniProt P61278 103-116, looked up)
effect of stimulus alone on [Ca^2+]i / Ca^2+ release (absence of CCh) [1]: nor does

Molecule: Cl.Cl.O=S(=O)(NCCNC/C=C/c1ccc(Br)cc1)c1cccc2cnccc12 [H89, H89 dihydrochloride]
effect of inhibition of PKA on responses of intact cells to 8-Br-cAMP ([1]; 10 μM H89, unpublished data): unaffected | effect of H89 on sensitivity to isoproterenol ([1]; by competing for occupancy of β-adrenoceptors (Fig. S2 E)): decreased the sensitivity to isoproterenol | effect on phosphorylation of proteins stimulated by PTH, FK and 8-Br-cAMP [2]: prevented

EC50 ([5]; read-out: EC50 for potentiation of IP3-evoked Ca^2+ release, permeabilized cells): 324 ± 45 µM
Molecule: Nc1ncnc2c1nc(Br)n2[C@@H]1O[C@@H]2COP(=O)(O)O[C@H]2[C@H]1O [8-Br-cAMP]
effect on CCh-evoked Ca^2+ signals ([1]; intact cells): similarly potentiated | increase in the sensitivity to CCh ([1]; intact cells): three- to fourfold | EC50 ([1]; read-out: EC50 for potentiation of CCh-evoked Ca^2+ signals, intact cells, 1 mM CCh, 20-min preincubation): 870000 ± 370000 nM | potentiation of Ca^2+ signals at low concentrations [3]: did not significantly potentiate | concentrations that activate PKA [4]: < 100 µM

Molecule: CO[C@H]1C2OP(=O)(O)OC[C@H]2O[C@H]1n1c(Br)nc2c(N)ncnc21 (stereo partly shown) [8-Br-2′-O-methyladenosine-3′,5′-cAMP]
effect on CCh-evoked Ca^2+ signals ([1]; intact cells): no effect

Molecule: C=C[C@@]1(C)CC(=O)[C@]2(O)[C@@]3(C)[C@@H](O)CCC(C)(C)[C@@H]3[C@H](O)[C@H](OC(C)=O)[C@@]2(C)O1 [FK, forskolin]
EC50 [1, 8]: 8700 ± 2000 nM | Δ [Ca^2+]i Maximal increase [1]: 55 ± 5 nM | potentiation of CCh-evoked Ca^2+ signals [1]: So too did | effect of stimulus alone on [Ca^2+]i / Ca^2+ release (absence of CCh) [1]: no significant effect | Δ cAMP Maximal response ([6]; 30-s stimulation): 236 ± 29 fmol/sample | EC50 ([6]; Homo sapiens): 3300 ± 400 nM | cells that responded to CCh in which the Ca^2+ signal was potentiated [7]: 95 ± 3%

Molecule: CC(C)NCC(O)c1ccc(O)c(O)c1 (racemic) [Isoproterenol, (±)-isoproterenol hydrochloride]
EC50 [1, 8]: 90 ± 24 nM | Δ [Ca^2+]i Maximal increase [1]: 30 ± 6 nM | potentiation of CCh-evoked Ca^2+ signals [1]: potentiated CCh-evoked Ca^2+ signals | effect of stimulus alone on [Ca^2+]i / Ca^2+ release (absence of CCh) [1]: no significant effect | Δ cAMP Maximal response ([6]; 30-s stimulation): 91 ± 15 fmol/sample | EC50 ([6]; Homo sapiens): 113 ± 43 nM | cells that responded to CCh in which the Ca^2+ signal was potentiated [7]: 80 ± 4%

Molecule: C=C[C@@]1(C)CC(=O)[C@@H]2[C@@]3(C)CCCC(C)(C)[C@@H]3[C@H](O)[C@H](OC(C)=O)[C@@]2(C)O1 [1,9-dideoxyforskolin]
effect on [Ca^2+]i either alone or with CCh ([1]; 100 μM, unpublished data): no effect

Molecule: CCCCC[C@H](O)/C=C/[C@H]1[C@H](O)CC(=O)[C@@H]1CCCCCCC(=O)O [PGE1, Prostaglandin E1]
potentiation of CCh-evoked Ca^2+ signals [1]: potentiated CCh-evoked Ca^2+ signals

Molecule: human PTH(1–34)
increase in the sensitivity to CCh ([1]; intact cells): three- to fourfold | Δ [Ca^2+]i Maximal increase [1]: 101 ± 14 nM | EC50 ([1]; read-out: EC50 for PTH-mediated Ca^2+ signaling, after loss of AC6 (siRNA)): 54 ± 5 nM | EC50 ([1]; read-out: EC50 for PTH-mediated Ca^2+ signaling, before loss of AC6): 63 ± 3 nM | effect of stimulus alone on [Ca^2+]i / Ca^2+ release (absence of CCh) [1]: does not alone cause Ca^2+ release; also recorded: no significant effect | Δ cAMP Maximal response ([6]; 30-s stimulation): 6,662 ± 1232 fmol/sample | EC50 ([6]; 30-s stimulation, with CCh): 29 ± 7 nM | cells that responded to CCh in which the Ca^2+ signal was potentiated [7]: 99 ± 1%

Molecule: C[N+](C)(C)CCOC(N)=O [CCh, Carbachol]
cells that responded to CCh [7]: 98 ± 1%

affinity of IP3R site for cAMP relative to that of PKA or CNGC ([5]; ref Wong and Scott, 2004 for PKA or CNGC): ~20,000 times lower
Molecule: Nc1ncnc2c1ncn2[C@@H]1O[C@@H]2COP(=O)(O)O[C@H]2[C@H]1O [cAMP, cyclic adenosine monophosphate]
increase in sensitivity of IP3-evoked Ca^2+ release ([5]; permeabilized HEK cells, high concentrations of cAMP): ~4.5 fold

Molecule: CC(C)Cn1c(=O)n(C)c(=O)c2[nH]cnc21 [IBMX, 3-isobutyl-1-methylxanthine]
effect of PDE inhibition on potentiated Ca^2+ signals ([1]; IBMX 1 mM for 20 min): slight inhibition

Molecule: Nc1nc2c(nc(Br)n2[C@@H]2O[C@@H]3COP(=O)(O)O[C@H]3[C@H]2O)c(=O)[nH]1 [8-Br-cGMP]
effect on CCh-evoked Ca^2+ signals ([1]; intact cells): ineffective

Source: publication PMC2568025 (The Journal of Cell Biology, 2008)
